Measurements taken from ChEMBL document CHEMBL1139794, “Anti-AIDS agents 66: syntheses and anti-HIV activity of phenolic and aza 3',4'-di-O-(-)-camphanoyl-(+)-cis-khellactone (DCK) derivatives” (Bioorg Med Chem, 2007).
pEC50, pIC50: −log10 of the molar value.

What was measured:
[1] = Metabolic stability in human liver microsomes assessed as half life at 1 uM; format: ADME, Microsome
Outline: (§1)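 Compound in 100 mM sodium phosphate, pH 7.4, with 0.1 mg/mL human liver microsomes and 5 mM MgCl2. Preincubated 10 min at 37 °C, then started with NADPH (15 mM stock). Run in duplicate, with NADPH-free controls. Sampled at 0–60 min and quenched in ice-cold acetonitrile with internal standard. Quantified by HPLC-UV; % remaining relative to 0 min gave t1/2, and scaled Clint in L/min/kg.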

Liver microsomes = test: Intrinsic clearance in human liver microsomes at 1 uM; format: ADME, Microsome; outline: as §1
[2] = test system: Human immunodeficiency virus 1; test: Antiviral activity against HIV1 3B replication in H9 cells; format: functional, organism-based; conditions: Human immunodeficiency virus 1, 3B
H9 = test: Reduction in cell viability of human H9 cells; format: cell-based
[3] = Therapeutic index, ratio of IC50 for human H9 cells to EC50 for HIV1 3B; format: cell-based; conditions: read-out: Ratio IC50/EC50

Structure (SMILES) | half-life at 1 µM [1] | clearance (Liver microsomes) | pEC50 [2] | pIC50 (H9) | selectivity ratio [3]
Cc1c(O)c2ccc3c(c2oc1=O)[C@@H](OC(=O)C12CCC(C)(C(=O)O1)C2(C)C)[C@@H](OC(=O)C12CCC(C)(C(=O)O1)C2(C)C)C(C)(C)O3 (some centres undefined) | 3.5 min | 2000 mL/min/kg | 5.68 | 4.51 | 15
Cc1cc2c(c3oc(=O)cc(O)c13)[C@@H](OC(=O)C13CCC(C)(C(=O)O1)C3(C)C)[C@@H](OC(=O)C13CCC(C)(C(=O)O1)C3(C)C)C(C)(C)O2 (some centres undefined) |  |  | 5.92 | 4.85 | 12
Cc1cc(=O)oc2c3c(ccc12)OC(C)(C)[C@H](OC(=O)C12CCC(C)(C(=O)O1)C2(C)C)[C@@H]3OC(=O)C12CCC(C)(C(=O)O1)C2(C)C (some centres undefined) | 3.4 min | 2000 mL/min/kg | 7.70 | < 5.00 | > 500
Cc1cn([C@H]2C[C@H](N=[N+]=[N-])[C@@H](CO)O2)c(=O)[nH]c1=O [ZIDOVUDINE] |  |  | 7.30 | 2.72 | 38000

Further compounds by rising pEC50 [2], results first:

half-life at 1 µM [1] | clearance (Liver microsomes) | pEC50 [2] | Structure (SMILES) | pIC50 (H9) | selectivity ratio [3]
 |  | 4.82 | CC1(C)Oc2ccc3c(O)cc(=O)oc3c2[C@@H](OC(=O)C23CCC(C)(C(=O)O2)C3(C)C)[C@H]1OC(=O)C12CCC(C)(C(=O)O1)C2(C)C (some centres undefined) | < 4.40 | > 3
3.1 min | 2300 mL/min/kg | 5.82 | Cc1cc(=O)oc2c3c(c(O)cc12)OC(C)(C)[C@H](OC(=O)C12CCC(C)(C(=O)O1)C2(C)C)[C@@H]3OC(=O)C12CCC(C)(C(=O)O1)C2(C)C (some centres undefined) | < 4.42 | > 25
9.6 min | 700 mL/min/kg | 6.11 | Cc1cc(=O)oc2c3c(ccc12)NC(C)(C)[C@H](OC(=O)C12CCC(C)(C(=O)O1)C2(C)C)[C@@H]3OC(=O)C12CCC(C)(C(=O)O1)C2(C)C (some centres undefined) | < 4.49 | > 42
